Our source for the Ki, pKa and Activity values is ChEMBL document CHEMBL4732129, “Rationally designed N-phenylsulfonylindoles as a tool for the analysis of the non-basic 5-HTR ligands binding mode” (Eur J Med Chem, 2021).

The target of data set [1] is 5-hydroxytryptamine receptor 6 (Homo sapiens, UniProt P50406). Briefly: Displacement of [3H]-LSD from human 5-HT6 receptor incubated for 1 hr by microbeta counting method. In a few lines:
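Human receptor membranes from homogenized cell pellets, centrifuged twice at 35 000 g with a 15 min 37°C incubation between spins. Buffer 50 mM Tris–HCl, 0.5 mM EDTA, 4 mM MgCl2. Radioligand 2 nM [3H]-LSD. Nonspecific binding defined with 10 μM methiothepine. Incubated 1 h at 37°C, ended by filtration. Triplicates at 7–8 concentrations (10⁻¹¹–10⁻⁴ M). Ki by Cheng-Prusoff, means of ≥2 experiments.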
(In a radioligand displacement assay an active substance lowers the binding of a labelled ligand.)

Data set [2] can be described thus: Dissociation constant, pKa of the compound. The format is physicochemical.
In data set [3] the target is 5-hydroxytryptamine receptor 2A (Homo sapiens, UniProt P28223). Briefly: Binding affinity to 5-HT2A receptor (unknown origin) incubated for 1 hr by microbeta counting based displacement assay.
Sequence of 5-hydroxytryptamine receptor 2A (P28223 whole entry): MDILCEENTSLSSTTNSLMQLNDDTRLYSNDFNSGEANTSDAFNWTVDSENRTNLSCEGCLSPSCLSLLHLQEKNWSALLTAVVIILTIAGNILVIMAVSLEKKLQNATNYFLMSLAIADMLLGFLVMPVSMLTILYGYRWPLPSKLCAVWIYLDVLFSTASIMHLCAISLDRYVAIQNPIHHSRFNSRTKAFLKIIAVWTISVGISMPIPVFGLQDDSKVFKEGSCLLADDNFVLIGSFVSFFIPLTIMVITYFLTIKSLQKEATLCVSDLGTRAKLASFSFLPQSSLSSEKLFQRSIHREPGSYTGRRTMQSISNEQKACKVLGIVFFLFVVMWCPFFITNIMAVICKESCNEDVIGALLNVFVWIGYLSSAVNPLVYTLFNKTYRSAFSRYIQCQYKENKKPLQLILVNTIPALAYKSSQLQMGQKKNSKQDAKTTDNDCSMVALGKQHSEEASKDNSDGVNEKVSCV
Data set [4] concerns the target 5-hydroxytryptamine receptor 7 (Homo sapiens) (UniProt P34969). Briefly: Displacement of [3H]-5-CT from 5-HT7b receptor (unknown origin) incubated for 1 hr by microbeta counting method. In a few lines: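 Membranes from thawed cell pellets, homogenized and centrifuged twice at 35 000 g (20 min, 4°C) with a 15 min 37°C incubation between spins. Buffer 50 mM Tris–HCl, 4 mM MgCl2, 10 μM pargyline, 0.1% ascorbate. Radioligand 0.6 nM [3H]-5-CT. Nonspecific binding defined with 10 μM 5-HT. Incubated 1 h at 37°C, ended by rapid filtration. Triplicates at 7–8 concentrations (10⁻¹¹–10⁻⁴ M). Ki by Cheng-Prusoff, means of ≥2 experiments.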

The target in the next data set is D(2) dopamine receptor (Homo sapiens, UniProt P14416). Briefly: Displacement of [3H]-Raclopride from dopamine D2 receptor (unknown origin) incubated for 1 hr by microbeta counting method. The method in brief: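 D2L receptor membranes from cell pellets, homogenized and spun twice at 35 000 g with a 15 min 37°C step between spins. Buffer 50 mM Tris–HCl, 1 mM EDTA, 4 mM MgCl2, 120 mM NaCl, 5 mM KCl, 1.5 mM CaCl2, 0.1% ascorbate. Radioligand [3H]-raclopride. Nonspecific binding defined with 1 μM (+)butaclamol. Incubated 1 h at 37°C, then filtered. Triplicates at 7–8 concentrations (10⁻¹¹–10⁻⁴ M). Ki by Cheng-Prusoff, means of ≥2 experiments.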
Sequence of D(2) dopamine receptor (P14416 whole entry): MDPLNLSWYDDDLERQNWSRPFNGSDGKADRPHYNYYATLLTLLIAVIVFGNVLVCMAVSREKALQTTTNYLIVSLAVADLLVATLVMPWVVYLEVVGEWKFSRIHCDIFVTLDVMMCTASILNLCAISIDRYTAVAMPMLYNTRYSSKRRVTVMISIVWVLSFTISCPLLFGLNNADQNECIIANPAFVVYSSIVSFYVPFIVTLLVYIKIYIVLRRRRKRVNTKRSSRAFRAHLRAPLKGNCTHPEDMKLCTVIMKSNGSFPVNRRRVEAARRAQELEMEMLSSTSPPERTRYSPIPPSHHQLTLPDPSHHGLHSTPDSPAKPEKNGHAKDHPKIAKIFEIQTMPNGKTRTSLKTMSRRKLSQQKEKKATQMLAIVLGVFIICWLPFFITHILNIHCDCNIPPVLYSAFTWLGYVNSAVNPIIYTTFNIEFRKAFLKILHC

The target of data set [5] is T1, 5-hydroxytryptamine receptor 1A (Homo sapiens) (UniProt P08908).
T1 sequence (whole entry): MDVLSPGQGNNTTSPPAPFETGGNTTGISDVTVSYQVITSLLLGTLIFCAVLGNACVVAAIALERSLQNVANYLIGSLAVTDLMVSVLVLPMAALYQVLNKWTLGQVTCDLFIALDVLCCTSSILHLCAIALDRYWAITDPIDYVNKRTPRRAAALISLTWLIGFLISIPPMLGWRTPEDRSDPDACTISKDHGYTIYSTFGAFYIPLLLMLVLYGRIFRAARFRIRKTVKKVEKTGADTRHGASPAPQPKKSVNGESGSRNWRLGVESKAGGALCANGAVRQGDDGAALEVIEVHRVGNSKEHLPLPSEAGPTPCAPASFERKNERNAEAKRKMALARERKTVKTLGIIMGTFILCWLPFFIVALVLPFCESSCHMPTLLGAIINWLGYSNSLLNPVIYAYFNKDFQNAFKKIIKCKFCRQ
Briefly: (§1) Displacement of [3H]-8-OH-DPAT from 5-HT1A receptor (unknown origin) incubated for 1 hr by microbeta counting method. The method in brief:
(§2)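 Membranes prepared from cell pellets by homogenization and two 35 000 g spins with a 15 min 37°C step between them. Buffer 50 mM Tris–HCl, 0.1 mM EDTA, 4 mM MgCl2, 10 μM pargyline, 0.1% ascorbate. Radioligand 1.5 nM [3H]-8-OH-DPAT. Nonspecific binding defined with 10 μM 5-HT. Incubated 1 h at room temperature, then filtered. Triplicates at 7–8 concentrations (10⁻¹¹–10⁻⁴ M). Ki by Cheng-Prusoff, means of ≥2 experiments.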

Data set [6] deals with T2, 5-hydroxytryptamine receptor 1A (Homo sapiens, UniProt P08908).
T2 sequence (P08908 whole entry): T1 sequence (whole entry)
The description is as §1. The method in brief:
as §2

Each structure is given as a SMILES string. The source made the active and inactive calls. The calls are words filed in the database; no cut-off is given here.

Sequence of 5-hydroxytryptamine receptor 6 (P50406 whole entry): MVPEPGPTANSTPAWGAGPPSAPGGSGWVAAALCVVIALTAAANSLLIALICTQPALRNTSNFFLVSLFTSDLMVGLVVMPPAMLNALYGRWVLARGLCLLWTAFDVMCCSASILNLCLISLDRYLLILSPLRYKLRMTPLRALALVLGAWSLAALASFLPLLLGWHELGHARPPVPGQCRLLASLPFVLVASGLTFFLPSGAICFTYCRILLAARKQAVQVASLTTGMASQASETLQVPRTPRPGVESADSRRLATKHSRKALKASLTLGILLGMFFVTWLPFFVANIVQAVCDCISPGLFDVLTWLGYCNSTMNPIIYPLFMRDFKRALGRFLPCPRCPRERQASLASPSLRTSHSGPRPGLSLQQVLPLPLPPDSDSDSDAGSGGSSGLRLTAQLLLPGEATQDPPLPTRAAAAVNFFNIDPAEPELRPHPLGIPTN
Sequence of 5-hydroxytryptamine receptor 7 (Homo sapiens) (P34969 whole entry): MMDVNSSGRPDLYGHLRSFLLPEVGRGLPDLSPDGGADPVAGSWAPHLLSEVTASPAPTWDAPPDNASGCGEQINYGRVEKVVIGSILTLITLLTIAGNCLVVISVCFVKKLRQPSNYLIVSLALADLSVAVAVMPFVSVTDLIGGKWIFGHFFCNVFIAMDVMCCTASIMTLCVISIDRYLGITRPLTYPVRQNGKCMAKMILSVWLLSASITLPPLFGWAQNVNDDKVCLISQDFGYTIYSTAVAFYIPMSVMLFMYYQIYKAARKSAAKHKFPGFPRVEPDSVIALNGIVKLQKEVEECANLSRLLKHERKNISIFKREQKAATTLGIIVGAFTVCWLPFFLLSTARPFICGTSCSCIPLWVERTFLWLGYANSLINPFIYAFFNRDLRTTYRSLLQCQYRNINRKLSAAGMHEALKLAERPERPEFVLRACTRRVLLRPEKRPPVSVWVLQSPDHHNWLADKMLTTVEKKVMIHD

In the case of `CC(=O)N1CCN(c2cn(S(=O)(=O)c3ccccc3)c3ccccc23)CC1`, the affinity in data set [1], expressed as Ki, was 97 nM. The pKa (usually the negative logarithm of the acid dissociation constant) in data set [2] stood at 0.6.
Regarding `O=S(=O)(c1ccccc1)n1ccc2c(-c3ccccc3)cccc21`, the inhibitory constant (Ki) (in general, a measure of affinity in units of concentration, obtained from inhibition or displacement) in data set [1] worked out at 162 nM.
Take `O=S(=O)(c1ccccc1)n1ccc2ccc(-c3ccncc3)cc21`: the outcome (in data set [3]; in data set [4]; at D(2) dopamine receptor; in data set [5]) was inactive. Besides, the Ki in data set [1] worked out at 38 nM. Besides, the pKa in data set [2] turned out to be 4.9.
In data set [1], `O=S(=O)(c1ccccc1)n1ccc2ccc(-c3ccccc3)cc21` came in with a Ki of 178 nM.
In data set [1], `O=S(=O)(C1CCCCC1)n1ccc2ccc(-c3ccncc3)cc21` showed a Ki of 2180 nM.
Regarding `O=S(=O)(N1CCCCC1)n1ccc2ccc(-c3ccncc3)cc21`, in data set [1], the Ki came to 1660 nM.
As for `CN(C)c1ccc2ccn(S(=O)(=O)c3ccccc3)c2c1`, the Ki in data set [1] worked out at 211 nM. Also, the pKa in data set [2] is -0.3.
In data set [1], `CN(C)c1cccc2c1ccn2S(C)(=O)=O` had a Ki of 4720 nM.
For the compound `CN1CCN(c2ccc3ccn(S(=O)(=O)c4ccccc4)c3c2)CC1`, the Ki on D(2) dopamine receptor came to 241 nM; in data set [6], 247 nM; in data set [1], 9 nM. Moreover, in data set [2], the pKa was 8.2.
With `O=S(=O)(c1ccccc1)n1ccc2ccc(N3CCN(CC(F)(F)F)CC3)cc21`, in data set [1], the Ki worked out at 1200 nM. The compound further had a pKa in data set [2] of 3.6.
The compound `O=S(=O)(c1ccccc1)n1ccc2c(O)cccc21` yielded a Ki in data set [1] of 108 nM.
For `O=S(=O)(c1ccccc1)n1ccc2ccccc21`, the Ki in data set [1] is 159 nM.
In turn, `O=S(=O)(c1ccccc1)n1ccc2c(N3CCN(CC(F)(F)F)CC3)cccc21` came in with a Ki in data set [1] of 1740 nM. The same compound had a pKa in data set [2] of 3.9.
With `CCCCS(=O)(=O)n1ccc2ccc(-c3ccncc3)cc21`, the affinity in data set [1] corresponds to a Ki of 1150 nM.
Consider `O=S(=O)(c1ccccc1)n1cc(N2CCCCC2)c2ccccc21`, for which the Ki in data set [1] was found to be 219 nM. The pKa in data set [2] worked out at 4.5.
For `O=S(=O)(c1ccccc1)n1ccc2cc(-c3ccccc3)ccc21`, in data set [1], affinity was put at a Ki of 558 nM.
In data set [1], `CN(C)c1cccc2c1ccn2S(=O)(=O)C1CCCCC1` had a Ki of 4890 nM.
Still for that read-out and setting: then `O=S(=O)(c1ccccc1)n1cc(-c2ccccc2)c2ccccc21`, with 146 nM.
Take `O=S(=O)(c1ccccc1)n1ccc2ccc(N3CCCCC3)cc21`: the Ki in data set [1] is 403 nM. Besides, the pKa in data set [2] is -0.4.
In the case of `O=S(=O)(c1ccccc1)n1ccc2c(N3CCCCC3)cccc21`, in data set [1], the Ki was found to be 128 nM. Further, the pKa in data set [2] came out at 5.4.
On to `O=S(=O)(c1ccccc1)n1ccc2c(-c3ccncc3)cccc21`, for which, in data set [1], the Ki was found to be 1510 nM. In addition, the pKa in data set [2] is 4.9.
Consider `COc1ccc2c(ccn2S(=O)(=O)c2ccccc2)c1`, for which affinity in data set [1] was put at a Ki of 127 nM.
Consider `CN(C)c1ccc2c(ccn2S(=O)(=O)c2ccccc2)c1`, for which, in data set [1], the Ki is 82 nM. The compound further registered a pKa in data set [2] of 3.3.
Taken in the same sequence, the figures for `CN1CCN(c2ccc3c(ccn3S(=O)(=O)c3ccccc3)c2)CC1` were 27 nM and 7.4.
Regarding `CN1CCN(c2cccc3c2ccn3S(=O)(=O)c2ccccc2)CC1`, the Ki amounted to 41 nM in data set [3] and 164 nM in data set [6]. This compound registered a pKa in data set [2] of 7.3.
`CN(C)c1cn(S(=O)(=O)c2ccccc2)c2ccccc12` came in with a Ki in data set [1] of 474 nM. For the same compound, the pKa in data set [2] was 4.2.
Taken in the same sequence, the figures for `O=S(=O)(c1ccccc1)n1cc(-c2ccncc2)c2ccccc21` were 124 nM and 5.
As to `c1ccc(Cn2ccc3ccc(-c4ccncc4)cc32)cc1`, the affinity in data set [1] corresponds to a Ki of 3260 nM.
In the case of `CN(C)c1cccc2c1ccn2S(=O)(=O)c1ccccc1`, the result (in data set [3]; in data set [4]; at D(2) dopamine receptor; in data set [5]) was inactive. The Ki in data set [1] was found to be 65 nM. For the same compound, the pKa in data set [2] was determined as 5.
`O=S(=O)(c1ccccc1)n1cc(N2CCN(CC(F)(F)F)CC2)c2ccccc21` displayed a Ki in data set [1] of 2030 nM. The pKa in data set [2] came out at 3.6.
Turning to `COc1cccc2c1ccn2S(=O)(=O)c1ccccc1`, in data set [1], the Ki stood at 262 nM.
`CCCCS(=O)(=O)n1ccc2c(N(C)C)cccc21`: in data set [1], the affinity corresponds to a Ki of 49900 nM.
Compound `CC(=O)N1CCN(c2ccc3c(ccn3S(=O)(=O)c3ccccc3)c2)CC1` came in with a Ki in data set [1] of 4850 nM. In data set [2], the pKa stood at 0.9.
With `O=S(=O)(c1ccccc1)n1ccc2cc(N3CCCCC3)ccc21`, in data set [1], the affinity, expressed as Ki, was 360 nM. The compound further displayed a pKa in data set [2] of 1.9.
The compound `CN(C)c1cccc2c1ccn2Cc1ccccc1` gave a Ki in data set [1] of 2560 nM.
In turn, `CC(=O)N1CCN(c2ccc3ccn(S(=O)(=O)c4ccccc4)c3c2)CC1` displayed a Ki in data set [1] of 97 nM. The compound also gave a pKa in data set [2] of -0.4.
`CS(=O)(=O)n1ccc2ccc(-c3ccncc3)cc21`: the Ki in data set [1] amounted to 4050 nM.
For the compound `CN1CCN(c2cn(S(=O)(=O)c3ccccc3)c3ccccc23)CC1`, in data set [2], the pKa was 7.4.
For the compound `O=S(=O)(c1ccccc1)n1ccc2cc(N3CCN(CC(F)(F)F)CC3)ccc21`, the Ki in data set [1] stood at 5250 nM. In addition, the pKa in data set [2] amounted to 3.4.
`CC(=O)N1CCN(c2cccc3c2ccn3S(=O)(=O)c2ccccc2)CC1`: the Ki in data set [1] stood at 714 nM. This compound showed a pKa in data set [2] of 0.8.
In the case of `O=S(=O)(c1ccccc1)n1ccc2cc(-c3ccncc3)ccc21`, the Ki in data set [1] was 409 nM. In data set [2], this compound returned a pKa of 4.5.
For the compound `CN(C)c1cccc2c1ccn2S(=O)(=O)N1CCCCC1`, in data set [1], the Ki was found to be 39100 nM.
